Experimental findings from PubChem BioAssay AID493050 (Broad Institute, 2011) are described below.

Usually AC50 stands for the concentration giving half of the maximal activity seen.

Values joined by “and” are separate entries in the source; they are usually repeats but may differ in a detail not shown here. Equal values may be shown once. Active and inactive are the calls of the source.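 How the source made its calls: active means viability falling with dose, half-maximal potency at or under ten times the top valid dose; inconclusive means flat partial loss of viability, or an unreliable curve fit; inactive means the rest, including a rising signal.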

Test system in the first assay: not listed separately
The experiment in a line: DRD BJ cell killing, Ras synthetic lethality – DRD BJ fibroblasts, HRASV12, dry powder, set 2, dose response (AID 493050). The settings on record: DRD (HRASV12 BJ) fibroblasts viability, Alamar Blue, 48 h; at 48 µM (top of the series). The essentials:
(§1)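 Assay system: DRD BJ fibroblasts expressing SV40 ST, dn-p53, cyclin D1, CDK4mut, HRASV12; signal: Alamar Blue fluorescence, excitation 544 nm, emission 590 nm; incubation: 48 h compound treatment, ~16 h dye incubation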
Background: Resazurin is reduced to fluorescent resorufin, in cell work by metabolically active cells.
On to `CC(C)c1onc(C(=O)N2CCN(C(c3ccccc3)c3ccccc3)CC2)c1[N+](=O)[O-]`, for which the activity change, negative = viability loss was 4.37% (inactive).
`Cc1onc(C(=O)N2CCN(C(c3ccccn3)c3ccccn3)CC2)c1[N+](=O)[O-]`: the activity change, negative = viability loss was 3.35% (inactive).
The same measure, in the same setting: the same measure for `O=[N+]([O-])c1ccc(CN2CCN(C(c3ccccc3)c3ccccc3)CC2)o1`: -0.32% (inactive); for `Cc1ccc(C(=O)N2CCN(C(c3ccccc3)c3ccccc3)CC2)c([N+](=O)[O-])c1`: 15.7% (inactive).
On the same count and under the same terms, the same measure for `Cc1onc(C(=O)N2CCN(C(c3ccncc3)c3ccncc3)CC2)c1[N+](=O)[O-]`: 1.3% (inactive); for `O=C(c1noc2ccccc12)N1CCN(C(c2ccccc2)c2ccccc2)CC1`: 4.79% (inactive).
On the same count and under the same terms, in the case of `Cc1onc(C(=O)N2CCN(C(c3ccccc3)c3ccccc3)CC2)c1NS(C)(=O)=O` it was 2.79% (inactive); in that of `Cc1onc(C(=O)N2CCN(C(c3ccccc3)c3ccccc3)CC2)c1Br`, 8.89% (inactive).
`CC(=O)Nc1c(C(=O)N2CCN(C(c3ccccc3)c3ccccc3)CC2)noc1C`: the activity change, negative = viability loss is 5.57% (inactive).
Same read-out and setting: the same measure for `Cc1onc(C(=O)N2CCN(C(c3ccccc3)c3ccccc3)CC2)c1C`: 10.5% (inactive); for `Cc1oc(C)c(C(=O)N2CCN(C(c3ccccc3)c3ccccc3)CC2)c1C`: 11.7% (inactive); for `Cc1onc(C(=O)N2CCN(C(c3ccccc3)c3ccccc3)CC2)c1N`: 1.23% (inactive).

Staying with this assay, now noted: DRD (HRASV12 BJ) fibroblasts viability, Alamar Blue, 48 h; at 68 µM (top of the series).
On to `Cc1onc(C(=O)NCc2ccc(F)cc2)c1[N+](=O)[O-]`, for which the activity change, negative = viability loss is 0.881% (inactive).
The same measure, in the same setting: in the case of `COc1ccccc1N1CCN(C(=O)c2noc(C)c2[N+](=O)[O-])CC1` it was 0.386% (inactive).
Same read-out and setting: the same measure for `Cc1cc(C(=O)N2CCN(Cc3ccccc3)CC2)no1`: -2.15% (inactive); for `CCOC(=O)N1CCN(C(=O)c2noc(C)c2[N+](=O)[O-])CC1`: 6.53% (inactive); for `Cc1onc(C(=O)N2CCOCC2)c1[N+](=O)[O-]`: 4.86% (inactive).

Another assay concerns DRD (HRASV12 BJ) fibroblasts viability, Alamar Blue, 48 h. The description is as above.
Conditions: not given
The essentials: as §1
Take `Cc1onc(C(=O)N2CCN(C(c3ccccc3)c3ccccc3)CC2)c1[N+](=O)[O-]`: the AC50 was 4.75 µM and 1.71 µM.
Still for that read-out and setting: the same measure for `Cc1onc(C(=O)N2CCN(C(c3ccc(F)cc3)c3ccc(F)cc3)CC2)c1[N+](=O)[O-]`: 0.226 µM; for `O=C(c1ccc([N+](=O)[O-])o1)N1CCN(C(c2ccc(F)cc2)c2ccc(F)cc2)CC1`: 13.1 µM.
Consider `O=C(NCCNC(c1ccccc1)c1ccccc1)c1ccc([N+](=O)[O-])o1`, for which the AC50 was 8.27 µM.
Still for that read-out and setting: in the case of `O=C(c1ccc([N+](=O)[O-])o1)N1CCN(C(c2ccccc2)c2ccccc2)CC1` it was 19.4 µM; in that of `COc1ccc(C(c2ccc(OC)cc2)N2CCN(C(=O)c3noc(C)c3[N+](=O)[O-])CC2)cc1`, 1.85 µM; in that of `Cc1onc(C(=O)N2CCN(C(c3ccc(Cl)cc3)c3ccc(Cl)cc3)CC2)c1[N+](=O)[O-]`, 0.107 µM.
The same measure, in the same setting: the same measure for `Cc1onc(C(=O)N2CCN(C(c3ccccc3)c3ccc(Cl)cc3)CC2)c1[N+](=O)[O-]` (centres undefined): 0.21 µM.
On the same count and under the same terms, in the case of `COc1ccc(C(c2ccc(OC)cc2)N2CCN(C(=O)c3ccc([N+](=O)[O-])o3)CC2)cc1` it was 8.37 µM; in that of `O=C(c1ccc([N+](=O)[O-])o1)N1CCCN(C(c2ccccc2)c2ccccc2)CC1`, 46.5 µM.
On to `Cc1onc(C(=O)N2CCCN(C(c3ccccc3)c3ccccc3)CC2)c1[N+](=O)[O-]`, for which the AC50 was 1.1 µM.
On the same count and under the same terms, in the case of `Cc1onc(C(=O)NCCNC(c2ccccc2)c2ccccc2)c1[N+](=O)[O-]` it was 16 µM.
